The record followed here is ChEMBL document CHEMBL1145097 (J Med Chem, 2003).

One may read the logD as lipophilicity at a set pH, counting ionised and neutral species. Usually ED50 stands for the dose at which the effect has come halfway, by size or by number of responders. One may read the IC50 as the midpoint of a concentration-inhibition curve. A word on the Ki: it is a measure of affinity in units of concentration, obtained from inhibition or displacement. Low values mean a stronger hold on the target, high ones a looser hold on the target.

Data set [1] is described as follows: LogD value was determined. The data set is classed as physicochemical. Particulars: octanol/water. In a few lines: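 log D determined by an HPLC method.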
In data set [2] the test system is Rattus norvegicus. Description: In vivo intraperitoneal effective dose to block fear conditioning in rats was determined by FPS (fear potentiated startle) model of anxiety. Format: functional. Particulars: ip. A digest of the protocol: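 Fear-potentiated startle anxiety model in rats. Compound given ip and measurement taken 1 h after administration. 8 rats/group. ED50 reported as mean, with ED50 values from individual experiments (95% confidence interval).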

In data set [3] the target is T1, Glutamate receptor ionotropic, NMDA 2B (Homo sapiens, UniProt Q05586+Q13224). Kind of data set: Tested for in vitro antagonistic activity against recombinant human N-methyl-D-aspartate glutamate receptor 2B. The data set is classed as functional. In a few lines: (§1)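 Cell line stably expressing recombinant human NR1A/2B NMDA receptors. Inhibition of NMDA/glycine-evoked rise in intracellular Ca2+. Six-point concentration-response curve with 8-22 cells per concentration.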
T1 sequence (Q13224 whole entry, one chain of several): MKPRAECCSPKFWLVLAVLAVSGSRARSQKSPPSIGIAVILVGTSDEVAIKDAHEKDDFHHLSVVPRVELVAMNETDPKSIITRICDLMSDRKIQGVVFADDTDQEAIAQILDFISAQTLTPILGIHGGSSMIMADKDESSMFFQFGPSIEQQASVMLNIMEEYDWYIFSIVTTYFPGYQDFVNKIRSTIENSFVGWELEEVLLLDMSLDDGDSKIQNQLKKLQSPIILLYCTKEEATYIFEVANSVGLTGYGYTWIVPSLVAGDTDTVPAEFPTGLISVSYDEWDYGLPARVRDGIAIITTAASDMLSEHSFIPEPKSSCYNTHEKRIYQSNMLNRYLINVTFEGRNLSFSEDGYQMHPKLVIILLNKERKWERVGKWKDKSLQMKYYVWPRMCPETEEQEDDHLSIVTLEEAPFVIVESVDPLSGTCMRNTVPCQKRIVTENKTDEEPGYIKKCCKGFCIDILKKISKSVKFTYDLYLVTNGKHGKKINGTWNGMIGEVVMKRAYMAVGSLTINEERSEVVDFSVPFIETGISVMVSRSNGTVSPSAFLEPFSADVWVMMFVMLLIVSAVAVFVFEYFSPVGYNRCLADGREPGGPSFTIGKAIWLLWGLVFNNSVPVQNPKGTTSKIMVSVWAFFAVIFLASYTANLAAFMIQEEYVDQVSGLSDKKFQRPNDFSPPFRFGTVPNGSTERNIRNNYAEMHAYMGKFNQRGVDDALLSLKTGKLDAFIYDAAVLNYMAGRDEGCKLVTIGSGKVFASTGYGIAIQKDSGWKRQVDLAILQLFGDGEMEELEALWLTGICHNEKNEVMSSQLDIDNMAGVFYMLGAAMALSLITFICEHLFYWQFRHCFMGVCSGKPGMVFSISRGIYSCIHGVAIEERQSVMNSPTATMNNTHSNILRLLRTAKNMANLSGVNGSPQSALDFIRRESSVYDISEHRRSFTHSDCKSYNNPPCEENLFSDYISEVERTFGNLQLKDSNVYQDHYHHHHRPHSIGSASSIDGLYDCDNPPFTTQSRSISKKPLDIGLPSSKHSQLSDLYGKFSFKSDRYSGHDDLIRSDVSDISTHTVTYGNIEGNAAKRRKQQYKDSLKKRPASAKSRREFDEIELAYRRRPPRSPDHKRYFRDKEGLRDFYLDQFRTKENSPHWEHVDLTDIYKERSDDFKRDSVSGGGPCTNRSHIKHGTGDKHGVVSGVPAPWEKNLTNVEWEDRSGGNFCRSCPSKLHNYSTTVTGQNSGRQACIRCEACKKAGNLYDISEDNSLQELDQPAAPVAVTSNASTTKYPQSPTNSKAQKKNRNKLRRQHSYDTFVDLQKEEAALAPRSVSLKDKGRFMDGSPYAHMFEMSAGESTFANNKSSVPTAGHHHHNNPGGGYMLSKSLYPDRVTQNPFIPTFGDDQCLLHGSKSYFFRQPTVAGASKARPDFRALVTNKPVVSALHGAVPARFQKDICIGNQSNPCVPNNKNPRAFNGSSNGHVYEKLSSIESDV

For data set [4], the system named is Rattus norvegicus. Description: (§2) Amount in vivo in rat plasma after intraperitoneal dose of 3 mg/Kg. Format: ADME, organism-based. Particulars: ip, read-out: Plasma level. A digest of the protocol:
(§3)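 Rats given 3 mg/kg ip; brain (hippocampus) and plasma drug levels measured 1 h after dosing. Mean ± SEM, n = rats per group.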

The subject of data set [5] is Rattus norvegicus. Kind of data set: Amount in vivo in rat brain after intraperitoneal dose of 3 mg/Kg. Particulars: ip, read-out: Brain level. Format: ADME, organism-based. A digest of the protocol:
as §3

Data set [6] deals with Rattus norvegicus. Kind of data set: Amount in vivo in rat cerebrospinal fluid (CSF) after oral dose of 30 mg/Kg. Particulars: read-out: CSF levels.
The target in data set [7] is Metabotropic glutamate receptor 1 (Homo sapiens, UniProt Q13255). Description: Tested for in vitro antagonistic activity against Metabotropic glutamate receptor 1. Format: functional. A digest of the protocol:
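Ca2+ flux assay at mGlu1a, with compounds tested in both agonist and antagonist modes. Initial screen at 10 µM; concentration-response curves generated where inhibition was seen.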

The target of data set [8] is T2, Amine oxidase [flavin-containing] A (Mus musculus, UniProt Q64133).
T2 sequence (Q64133 whole entry): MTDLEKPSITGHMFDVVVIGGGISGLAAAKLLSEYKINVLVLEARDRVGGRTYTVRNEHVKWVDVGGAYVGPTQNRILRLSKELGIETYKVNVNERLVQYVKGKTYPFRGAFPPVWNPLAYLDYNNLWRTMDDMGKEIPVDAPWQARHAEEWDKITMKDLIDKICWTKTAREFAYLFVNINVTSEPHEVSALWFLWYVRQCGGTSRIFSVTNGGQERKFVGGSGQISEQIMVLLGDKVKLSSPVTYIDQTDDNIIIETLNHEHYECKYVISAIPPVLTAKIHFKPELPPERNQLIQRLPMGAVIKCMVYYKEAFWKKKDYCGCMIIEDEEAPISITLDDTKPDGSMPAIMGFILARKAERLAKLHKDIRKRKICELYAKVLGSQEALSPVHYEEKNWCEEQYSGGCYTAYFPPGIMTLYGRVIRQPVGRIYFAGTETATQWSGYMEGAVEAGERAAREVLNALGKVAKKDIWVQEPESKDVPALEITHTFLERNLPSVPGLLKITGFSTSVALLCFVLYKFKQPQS
Kind of data set: Tested for in vitro antagonistic activity against Monoamine oxidase A. Format: functional. A digest of the protocol:
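Displacement of [125I]RTI-55 binding at MAOA. IC50 given with range in parentheses. Initial screen at 10 µM, followed by concentration-response curves where inhibition was detected.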

Data set [9] concerns the target Metabotropic glutamate receptor 5 (Rattus norvegicus, UniProt P31424). Kind of data set: Tested for displacement of [3H]3-methoxy-5-(pyridin-2-ylethynyl) pyridine from Metabotropic glutamate receptor 5 in rat cortical membrane. Format: cell membranes. A digest of the protocol:
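Rat cortical membranes; displacement of [3H]-3-methoxy-5-(pyridin-2-ylethynyl)pyridine bound to native mGlu5. Geometric mean with standard deviation and number of replicates.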

In data set [10] the target is Metabotropic glutamate receptor 5 (Homo sapiens, UniProt P41594). Kind of data set: Tested in vitro against human recombinant Metabotropic glutamate receptor 5 stably expressed in LtK cells by [Ca2+] flux assay using glutamate as agonist.
Sequence of Metabotropic glutamate receptor 5 (Homo sapiens, UniProt P41594) (P41594 whole entry): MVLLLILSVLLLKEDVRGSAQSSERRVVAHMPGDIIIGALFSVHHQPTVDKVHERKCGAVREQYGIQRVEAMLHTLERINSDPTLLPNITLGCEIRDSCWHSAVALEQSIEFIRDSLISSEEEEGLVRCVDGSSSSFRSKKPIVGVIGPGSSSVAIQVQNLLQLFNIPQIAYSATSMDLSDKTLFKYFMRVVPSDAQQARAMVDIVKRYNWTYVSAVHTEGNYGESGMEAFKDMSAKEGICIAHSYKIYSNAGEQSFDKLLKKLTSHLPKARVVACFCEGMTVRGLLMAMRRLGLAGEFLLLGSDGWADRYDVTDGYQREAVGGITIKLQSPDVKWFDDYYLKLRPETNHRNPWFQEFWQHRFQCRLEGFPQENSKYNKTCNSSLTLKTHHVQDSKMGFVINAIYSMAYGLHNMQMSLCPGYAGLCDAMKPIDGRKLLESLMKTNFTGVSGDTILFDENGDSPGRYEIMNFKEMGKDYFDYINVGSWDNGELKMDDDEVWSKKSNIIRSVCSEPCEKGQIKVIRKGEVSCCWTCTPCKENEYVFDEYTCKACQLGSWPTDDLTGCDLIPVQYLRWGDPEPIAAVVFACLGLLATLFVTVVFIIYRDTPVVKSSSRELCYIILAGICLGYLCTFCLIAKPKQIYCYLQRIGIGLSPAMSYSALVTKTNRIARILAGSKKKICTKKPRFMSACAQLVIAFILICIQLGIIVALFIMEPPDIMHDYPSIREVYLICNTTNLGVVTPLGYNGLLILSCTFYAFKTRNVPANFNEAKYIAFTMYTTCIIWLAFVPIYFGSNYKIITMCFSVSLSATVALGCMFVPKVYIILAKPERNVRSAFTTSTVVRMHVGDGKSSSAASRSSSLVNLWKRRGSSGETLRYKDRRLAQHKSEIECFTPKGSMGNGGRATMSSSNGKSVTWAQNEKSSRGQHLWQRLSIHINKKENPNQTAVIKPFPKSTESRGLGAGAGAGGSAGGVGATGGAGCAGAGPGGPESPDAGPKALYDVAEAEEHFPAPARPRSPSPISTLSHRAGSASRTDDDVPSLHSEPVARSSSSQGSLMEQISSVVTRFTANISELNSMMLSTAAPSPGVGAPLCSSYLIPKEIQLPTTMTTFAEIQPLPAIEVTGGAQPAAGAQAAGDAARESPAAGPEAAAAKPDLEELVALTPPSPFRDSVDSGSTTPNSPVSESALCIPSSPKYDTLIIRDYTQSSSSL
Data set [11] addresses T1, Glutamate receptor ionotropic, NMDA 2B. Description: Tested for in vitro antagonistic activity against human N-methyl-D-aspartate glutamate receptor 2B. Format: functional. A digest of the protocol:
as §1

Data set [12] in a line: as §2. The data set is classed as ADME, organism-based. Particulars: ip, read-out: Plasma level. In a few lines: as §3
The target of data set [13] is T2, Amine oxidase [flavin-containing] A. Kind of data set: Tested for in vitro antagonistic activity against Monoamine oxidase. The data set is classed as functional. A digest of the protocol: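 Radioligand displacement of [125I]RTI-55 ([125I]methyl (1R,2S,3S,5S)-3-(4-iodophenyl)-8-methyl-8-azabicyclo[3.2.1]octane-2-carboxylate) from MAO-A. Compounds were first screened at 10 µM.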

Sequence of Metabotropic glutamate receptor 5 (Rattus norvegicus, UniProt P31424) (P31424 whole entry): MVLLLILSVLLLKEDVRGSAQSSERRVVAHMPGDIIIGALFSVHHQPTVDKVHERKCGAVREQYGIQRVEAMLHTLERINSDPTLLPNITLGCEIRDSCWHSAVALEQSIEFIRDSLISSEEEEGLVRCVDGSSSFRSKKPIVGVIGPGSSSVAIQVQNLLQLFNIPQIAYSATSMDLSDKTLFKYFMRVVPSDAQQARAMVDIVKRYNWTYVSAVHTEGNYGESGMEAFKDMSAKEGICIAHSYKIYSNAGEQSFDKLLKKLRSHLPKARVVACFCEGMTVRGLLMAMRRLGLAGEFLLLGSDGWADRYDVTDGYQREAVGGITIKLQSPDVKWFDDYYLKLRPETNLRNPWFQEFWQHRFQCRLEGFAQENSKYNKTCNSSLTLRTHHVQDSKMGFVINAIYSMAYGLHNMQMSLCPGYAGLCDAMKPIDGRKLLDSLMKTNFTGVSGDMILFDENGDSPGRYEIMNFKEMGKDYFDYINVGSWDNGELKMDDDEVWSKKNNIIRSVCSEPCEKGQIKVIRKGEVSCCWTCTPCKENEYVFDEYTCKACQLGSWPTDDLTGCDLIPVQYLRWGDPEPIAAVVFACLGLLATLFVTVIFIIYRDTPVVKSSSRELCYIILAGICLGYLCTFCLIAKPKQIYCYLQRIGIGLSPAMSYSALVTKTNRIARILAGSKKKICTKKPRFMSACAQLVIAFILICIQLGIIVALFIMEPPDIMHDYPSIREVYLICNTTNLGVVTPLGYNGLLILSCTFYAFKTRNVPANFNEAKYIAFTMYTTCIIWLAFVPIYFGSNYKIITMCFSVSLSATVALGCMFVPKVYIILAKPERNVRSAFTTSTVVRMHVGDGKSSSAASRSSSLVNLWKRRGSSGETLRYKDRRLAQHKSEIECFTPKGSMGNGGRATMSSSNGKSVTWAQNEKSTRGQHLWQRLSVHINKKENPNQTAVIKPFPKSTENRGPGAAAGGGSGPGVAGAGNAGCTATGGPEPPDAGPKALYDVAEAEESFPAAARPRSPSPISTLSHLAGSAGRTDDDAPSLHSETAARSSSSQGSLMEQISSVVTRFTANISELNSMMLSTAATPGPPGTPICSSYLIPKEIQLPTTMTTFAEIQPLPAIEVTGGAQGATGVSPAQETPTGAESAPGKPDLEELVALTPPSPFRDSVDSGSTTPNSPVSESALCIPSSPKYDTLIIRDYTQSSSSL
Sequence of Metabotropic glutamate receptor 1 (Q13255 whole entry): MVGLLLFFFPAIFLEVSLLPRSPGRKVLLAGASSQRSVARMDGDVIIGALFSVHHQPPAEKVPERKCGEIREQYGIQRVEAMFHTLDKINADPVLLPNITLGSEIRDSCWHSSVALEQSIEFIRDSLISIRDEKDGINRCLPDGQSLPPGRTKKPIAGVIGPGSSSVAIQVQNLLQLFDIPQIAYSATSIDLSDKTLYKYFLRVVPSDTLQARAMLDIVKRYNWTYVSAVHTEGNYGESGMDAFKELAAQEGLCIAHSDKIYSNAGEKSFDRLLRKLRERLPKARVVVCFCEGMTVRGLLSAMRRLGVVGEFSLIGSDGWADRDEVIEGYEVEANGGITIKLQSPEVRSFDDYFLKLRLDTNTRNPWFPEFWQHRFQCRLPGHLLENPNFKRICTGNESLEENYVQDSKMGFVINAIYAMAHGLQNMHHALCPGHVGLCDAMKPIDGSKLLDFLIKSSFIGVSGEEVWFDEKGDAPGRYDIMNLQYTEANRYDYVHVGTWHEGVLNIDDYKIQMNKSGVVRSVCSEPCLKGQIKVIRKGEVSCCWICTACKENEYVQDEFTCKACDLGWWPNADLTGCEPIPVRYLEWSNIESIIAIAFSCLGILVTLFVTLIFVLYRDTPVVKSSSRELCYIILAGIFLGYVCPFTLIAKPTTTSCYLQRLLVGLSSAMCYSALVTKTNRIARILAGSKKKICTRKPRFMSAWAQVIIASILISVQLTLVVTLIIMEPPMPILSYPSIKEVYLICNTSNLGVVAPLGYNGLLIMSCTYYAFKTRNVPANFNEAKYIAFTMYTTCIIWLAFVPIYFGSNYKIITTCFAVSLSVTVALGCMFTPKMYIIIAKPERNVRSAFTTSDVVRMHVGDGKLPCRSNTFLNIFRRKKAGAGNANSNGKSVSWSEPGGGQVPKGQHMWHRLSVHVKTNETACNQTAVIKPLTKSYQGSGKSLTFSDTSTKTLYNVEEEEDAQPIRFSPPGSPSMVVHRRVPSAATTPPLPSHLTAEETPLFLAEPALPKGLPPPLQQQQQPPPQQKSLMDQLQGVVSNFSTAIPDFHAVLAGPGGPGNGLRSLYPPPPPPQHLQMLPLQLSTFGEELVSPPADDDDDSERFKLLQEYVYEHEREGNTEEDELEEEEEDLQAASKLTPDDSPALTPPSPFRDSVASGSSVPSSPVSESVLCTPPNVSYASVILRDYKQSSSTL

In data set [1], `Cc1nc(C#Cc2cccnc2)cs1` returned a log distribution coefficient (logD) of 2.1. The ED50 in the data set on Rattus norvegicus [2] worked out at 1 mg/kg. In addition, the IC50 was over 300000 nM in data set [3], over 100000 nM in data set [7] and 30000 nM in [8]. Moreover, the values for the concentration in the data set on Rattus norvegicus [4], in the data set on Rattus norvegicus [5] and in the data set with Rattus norvegicus [6] were 1200 nM, 1400 nM and 1000 nM, respectively.
In [1], `Cc1nc(C#Cc2ccncc2)cs1` displayed a log distribution coefficient (logD) of 2.1. This compound also came in with an inhibitory constant (Ki) in data set [9] of 214 nM. Besides, the half-maximal inhibitory concentration (IC50) in data set [10] turned out to be 122 nM.
With `Cc1nc(C#Cc2ccccc2)cs1`, the logD in data set [1] was determined as 3.3. This compound also gave an inhibition constant Ki in [9] of 6 nM. Moreover, the IC50 in [10] amounted to 6 nM.
On to `C(#Cc1cscn1)c1ccccc1`, for which the pH-dependent lipophilicity (logD) in data set [1] came to 2.6. This compound also had an inhibition constant (Ki) in data set [9] of 142 nM. In [10], the IC50 was found to be 97 nM.
Consider `Cc1nc(C#Cc2ccccn2)cs1`, for which, in data set [1], the logD turned out to be 1.9. In data set [9], this compound registered a Ki of 48 nM. Besides, the IC50 in data set [10] is 53 nM.
`Cc1csc(C#Cc2ccccc2)n1` yielded a log distribution coefficient (logD) in data set [1] of 2.6. The inhibition constant (Ki) in [9] was 32 nM. In addition, the half-inhibitory concentration (IC50) in data set [10] was 13 nM.
In turn, `C(#Cc1nccs1)c1ccccc1` gave a logD in data set [1] of 3.2. For the same compound, affinity in data set [9] was put at a Ki of 153 nM. Further, the IC50 in [10] turned out to be 81 nM.
`Cc1cccc(C#Cc2ccccc2)n1` gave a logD in [1] of 3.5. For the same compound, the IC50 was 18000 nM in data set [11], over 100000 nM in data set [7] and 8000 nM in [13]. The 50% effective dose (ED50) in the data set with Rattus norvegicus [2] turned out to be 5 mg/kg. Also, the figures for the concentration (in [12]; with Rattus norvegicus [5]; in the data set with Rattus norvegicus [6]) were 390 nM, 830 nM and 210 nM, respectively.
